# Reference: ChEMBL document CHEMBL4325833, “Discovery of a Potent, Selective, and Brain-Penetrant Small Molecule that Activates the Orphan Receptor GPR88 and Reduces Alcohol Intake” (J Med Chem, 2018)
# The source made the active and inactive calls. No cut-off for these calls is given here.
# Columns and labels:
# [1] = molecular target: G protein-coupled receptor 88 (Homo sapiens, UniProt Q9GZN0)
# [2] = molecular target: G protein-coupled receptor 88 (Mus musculus, UniProt Q9EPB7); assay: Agonist activity at GPR88 in wild type mouse striatal membranes assessed as increase in [35S]-GTPgammaS binding after 1 hr by liquid scintillation counting; format: functional, cell membranes, Striatum, Membrane
# Mus musculus [3] = species: Mus musculus; assay: Increase in [35S]-GTPgammaS binding in GPR88 knocked out mouse striatal membranes at 10 uM after 1 hr by liquid scintillation counting; format: functional, cell membranes; conditions: Striatal membrane
# Mus musculus [4] = species: Mus musculus; assay: Increase in [35S]-GTPgammaS binding in GPR88 knocked out mouse striatal membranes at 100 uM after 1 hr by liquid scintillation counting; format: functional, cell membranes; conditions: Striatal membrane
# Summary of the method: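 Striata from GPR88 KO mice. Membranes made by sucrose homogenization and differential centrifugation (2500g, then 23000g). 2 µg protein per well incubated 1 h at 25 °C with 0.1 nM [35S]-GTPγS and GDP. Nonspecific binding taken with 10 µM GTPγS. Read by liquid scintillation counting, expressed as % above basal. Two independent experiments in triplicate.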
# VMAT = assay: Displacement of [3H]-dihydrotetrabenazine from VMAT in human platelet cell membranes at 10 uM after 60 mins by scintillation counting relative to control; conditions: probe [3H]-dihydrotetrabenazine
# Summary of the method: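 Radioligand binding screen run by Eurofins PanLabs under their standard protocols, single concentration 10 μM. Percent inhibition of radioligand binding is the average of two determinations.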
# [5] = molecular target: KOR (kappa-type opioid receptor) (Homo sapiens, UniProt P41145); assay: Binding affinity to human full length KOR assessed as reduction in radioligand binding at 10 uM after 60 mins by scintillation counting relative to control
# Summary of the method: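 Outsourced radioligand binding screen, one of 38 GPCR, ion channel and transporter targets, run to the provider's standard protocols. Test concentration was a single 10 µM. Percent inhibition of radioligand binding is the average of two determinations.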
# [6] = Displacement of [3H]-dihydrotetrabenazine from VMAT in human platelet cell membranes after 60 mins by scintillation counting
# Summary of the method: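 VMAT affinity follow-up run by Eurofins PanLabs under their standard protocols. Full concentration–displacement curves were run in duplicate. IC50 came from nonlinear regression and was converted to Ki by Cheng–Prusoff, using the radioligand concentration and historical Kd of the ligand.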
# Rattus norvegicus = assay: Decrease in alcohol self administration in Long-Evans rat assessed as reduction in alcohol lever responses at 5 to 20 mg/kg, ip administered 30 mins prior to a self-administration session; format: functional, organism-based
# Chain of G protein-coupled receptor 88 (Homo sapiens, UniProt Q9GZN0) (Q9GZN0 whole entry): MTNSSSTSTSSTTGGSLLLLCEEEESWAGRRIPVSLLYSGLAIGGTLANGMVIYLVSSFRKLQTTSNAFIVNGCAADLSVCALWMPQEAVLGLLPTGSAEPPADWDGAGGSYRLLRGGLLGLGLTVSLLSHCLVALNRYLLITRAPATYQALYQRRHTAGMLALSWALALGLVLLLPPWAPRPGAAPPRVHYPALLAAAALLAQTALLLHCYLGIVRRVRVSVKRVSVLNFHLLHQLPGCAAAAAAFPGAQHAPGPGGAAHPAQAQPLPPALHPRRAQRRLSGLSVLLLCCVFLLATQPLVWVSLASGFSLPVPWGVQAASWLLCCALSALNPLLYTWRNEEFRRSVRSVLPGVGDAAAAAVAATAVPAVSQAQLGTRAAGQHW
# Chain of KOR (kappa-type opioid receptor) (P41145 whole entry): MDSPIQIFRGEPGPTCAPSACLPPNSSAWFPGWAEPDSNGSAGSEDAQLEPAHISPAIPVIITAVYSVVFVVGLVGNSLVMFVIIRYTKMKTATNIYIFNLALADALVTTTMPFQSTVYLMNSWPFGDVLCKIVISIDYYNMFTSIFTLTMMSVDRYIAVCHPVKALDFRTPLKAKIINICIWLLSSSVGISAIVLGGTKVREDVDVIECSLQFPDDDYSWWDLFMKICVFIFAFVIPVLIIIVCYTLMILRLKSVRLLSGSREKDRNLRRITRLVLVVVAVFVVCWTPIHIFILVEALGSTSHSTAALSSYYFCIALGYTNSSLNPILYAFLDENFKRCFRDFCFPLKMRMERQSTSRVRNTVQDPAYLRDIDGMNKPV
# Chain of G protein-coupled receptor 88 (Mus musculus, UniProt Q9EPB7) (Q9EPB7 whole entry): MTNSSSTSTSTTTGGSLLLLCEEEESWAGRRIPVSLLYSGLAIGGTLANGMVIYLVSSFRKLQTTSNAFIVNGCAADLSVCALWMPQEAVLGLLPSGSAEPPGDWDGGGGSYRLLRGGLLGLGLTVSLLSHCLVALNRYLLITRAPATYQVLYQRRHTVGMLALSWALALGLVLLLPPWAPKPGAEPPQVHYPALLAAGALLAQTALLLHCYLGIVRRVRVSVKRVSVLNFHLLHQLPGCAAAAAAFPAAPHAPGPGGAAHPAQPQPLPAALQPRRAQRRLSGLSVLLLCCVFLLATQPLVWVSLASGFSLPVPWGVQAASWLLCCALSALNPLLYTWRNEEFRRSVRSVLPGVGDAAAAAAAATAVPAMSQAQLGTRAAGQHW
SMILES,EC50 [1] [µM],further results
CCCc1ccc(-c2ccc(N(CCN)C(=O)[C@@H]3C[C@H]3c3ccccn3)cc2)cc1,0.501,
CCCc1ccc(-c2ccc(N(C[C@@H](N)c3ccccc3)C(=O)[C@@H]3C[C@H]3c3ccccn3)cc2)cc1 (relative stereo),1.26,
COc1ccc(-c2ccc(N(C[C@@H](N)[C@@H](C)OC)C(=O)[C@@H]3C[C@H]3c3ccccn3)cc2)cc1 (relative stereo),0.126,
CCCc1ccc(-c2ccc(N(C[C@@H](N)Cc3ccccc3)C(=O)[C@@H]3C[C@H]3c3ccccn3)cc2)cc1,0.501,
CCCc1ccc(-c2ccc(N(C[C@H](C)N)C(=O)[C@@H]3C[C@H]3c3ccccn3)cc2)cc1,0.398,
CCCc1ccc(-c2ccc(N(C[C@@H](N)[C@@H](C)CC)C(=O)[C@@H]3C[C@H]3c3ccccn3)cc2)cc1,,EC50 [2]: 1.14 µM; Activity (Mus musculus [3]): Active
COCc1ccc(-c2ccc(N(C[C@@H](N)[C@@H](C)OC)C(=O)[C@@H]3C[C@H]3c3ccccn3)cc2)cc1,,"Activity (Mus musculus [4]): inactive; inhibition at 1 h, 10 µM (VMAT): 54%; inhibition at 1 h, 10 µM [5]: 64%; Ki [6]: 4.23 µM; Activity (Rattus norvegicus): Dose-dependent effect"
CCCc1ccc(-c2ccc(N(C[C@@H](N)C(C)C)C(=O)[C@@H]3C[C@H]3c3ccccn3)cc2)cc1,0.158,
CCCc1ccc(-c2ccc(N(C[C@@H](N)CC(C)C)C(=O)[C@@H]3C[C@H]3c3ccccn3)cc2)cc1,0.126,
CCCc1ccc(-c2ccc(N(C[C@@H](N)[C@@H](C)OC)C(=O)[C@@H]3C[C@H]3c3ccccn3)cc2)cc1 (relative stereo),0.063,
CCCc1ccc(-c2ccc(N(CC(C)(C)N)C(=O)[C@@H]3C[C@H]3c3ccccn3)cc2)cc1 (relative stereo),0.316,
